Test results reported in ChEMBL document CHEMBL1133691 (J Med Chem, 2000).

Key:
[1] = Time required to reach maximum concentration (Cmax) after oral administration in rat; format: ADME, organism-based; conditions: in vivo
Dihydrofolate reductase [2] = target: T1, Dihydrofolate reductase (Homo sapiens, UniProt P00374); experiment: Ability to inhibit recombinant human dihydrofolate reductase.
T1 sequence (P00374 whole entry): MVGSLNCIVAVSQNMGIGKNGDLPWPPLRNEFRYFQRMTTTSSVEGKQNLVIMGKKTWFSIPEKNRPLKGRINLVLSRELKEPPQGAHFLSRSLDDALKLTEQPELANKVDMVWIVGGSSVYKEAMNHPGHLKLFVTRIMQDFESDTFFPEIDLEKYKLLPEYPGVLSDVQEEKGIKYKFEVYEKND

[3] = Volume of distribution at steady state was observed after intravenous administration in rat; format: ADME, organism-based; conditions: in vivo, read-out: Vss
Summary of the method: (§1)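 Male SD rats (233-264 g), 3 per group, given a 1 μmol/kg intravenous bolus into a tail vein in DMA:PEG400:citrate buffer (40:40:20), formulated at 2 μmol/mL. No anaesthesia. Tail-vein blood was sampled at 2, 10, 30, 60, 120, 240 and 360 min. Plasma was ethanol-precipitated and analysed by LC-MS/MS against spiked-plasma standard curves. Values are mean ± SD.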

Rattus norvegicus [4] = experiment: Area under curve in male SD rats was observed after intravenous administration in rat; format: ADME, organism-based; conditions: in vivo; summary of the method: as §1
Rattus norvegicus [5] = experiment: Mean peak plasma concentration was observed after intravenous administration in rat; format: ADME, organism-based; design: route intravenous; conditions: in vivo; summary of the method: as §1
Rattus norvegicus [6] = experiment: Mean peak plasma concentration was observed after oral administration in rat; format: ADME, organism-based; design: route oral; conditions: in vivo
Dihydrofolate reductase [7] = target: T2, Dihydrofolate reductase (Rattus norvegicus, UniProt Q920D2); experiment: Ability to inhibit recombinant rat liver dihydrofolate reductase.
T2 sequence (Q920D2 whole entry): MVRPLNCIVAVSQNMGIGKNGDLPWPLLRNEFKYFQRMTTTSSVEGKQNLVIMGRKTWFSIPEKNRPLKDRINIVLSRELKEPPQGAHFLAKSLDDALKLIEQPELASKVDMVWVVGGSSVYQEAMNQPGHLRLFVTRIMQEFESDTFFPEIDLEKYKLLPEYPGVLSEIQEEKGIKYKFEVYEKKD

[8] = Plasma clearance was observed after intravenous administration in rat; format: ADME, organism-based; summary of the method: as §1
[9] = Plasma half life was observed after intravenous administration in rat; format: ADME, organism-based; summary of the method: as §1
[10] = Oral bioavailability; format: ADME, organism-based; conditions: rat, in vivo
Rattus norvegicus [11] = experiment: Area under curve in male SD rats was observed after oral administration in rat; format: ADME, organism-based; conditions: in vivo
Rattus norvegicus [12] = experiment: mean peak plasma concentration was observed after intravenous administration in rat; format: ADME, organism-based; design: route intravenous; conditions: in vivo; summary of the method: as §1
Rattus norvegicus [13] = experiment: mean peak plasma concentration was observed after oral administration in rat; format: ADME, organism-based; design: route oral; conditions: in vivo
[14] = plasma half life was observed after intravenous administration in rat; format: ADME, organism-based
Summary of the method: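 Male SD rats (233-264 g), three per route; 1 μmol/kg given as a tail-vein bolus in DMA:PEG400:citrate buffer (40:40:20) vehicle at 2 μmol/mL, no anaesthesia. Tail-vein blood sampled at 2, 10, 30, 60, 120, 240 and 360 min; plasma ethanol-precipitated and analysed by LC-MS/MS against spiked-plasma standard curves. Values are means ± SD, n = 3.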

[15] = volume of distribution at steady state was observed after intravenous administration in rat; format: ADME, organism-based; conditions: in vivo, read-out: Vss; summary of the method: as §1
[16] = plasma clearance was observed after intravenous administration in rat; format: ADME, organism-based; summary of the method: as §1
[17] = time required to reach maximum concentration (Cmax) after oral administration in rat; format: ADME, organism-based; conditions: in vivo

Tmax [1] [min] | IC50 (Dihydrofolate reductase [2]) [nM] | Vd [3] [L/kg] | AUC inf (Rattus norvegicus [4]) [µM·h] | Cmax (Rattus norvegicus [5]) [µM] | Cmax (Rattus norvegicus [6]) [µM] | clearance [8] [mL/min/kg] | half-life [9] [min] | bioavailability [10] [%] | AUC (Rattus norvegicus [11]) [µM·h] | Cmax (Rattus norvegicus [12]) [µM] | Cmax (Rattus norvegicus [13]) [µM] | half-life [14] [min] | Vd [15] [L/kg] | clearance [16] [mL/min/kg] | Tmax [17] [min] | Structure (SMILES) | IC50 (Dihydrofolate reductase [7]) [nM]
40.2 | 125 | 0.42 | 1.23 | 9.17 | 0.144 | 15 | 60 | 3.4 | 0.384 | – | – | – | – | – | – | Nc1nc(N)c2cc(COC(=O)c3ccc(C(=O)N[C@@H](CCC(=O)O)C(=O)O)cc3)ccc2n1 | 19.3
– | – | – | – | – | – | – | – | – | – | – | – | – | – | – | – | Nc1nc(N)c2nc(COC(=O)c3ccc(C(=O)N[C@@H](CCC(=O)O)C(=O)O)cc3)cnc2n1 | 120
– | – | – | 1.56 | – | – | – | – | 5.8 | 0.838 | 8.26 | 0.266 | 54 | 0.36 | 11 | 40.2 | CN(Cc1cnc2nc(N)nc(N)c2n1)c1ccc(C(=O)N[C@@H](CCC(=O)O)C(=O)O)cc1 [METHOTREXATE] | –
